Experimental data reported in publication PMC4864154 (Journal of molecular biology, 2014).
Like-named read-outs stand apart in the source and are kept apart here.

Legend:
[1] = target: recombinant GluN1/2A receptors (Rattus norvegicus, UniProt P35439+Q00959); format: cell-based
GluN1-N616G/2A = GluN1-N616G/2A (Rattus norvegicus, UniProt P35439+Q00959, N616G); format: cell-based
[2] = target: GluN1 S617 Gly-substituted GluN1/2A (Rattus norvegicus, UniProt P35439+Q00959, S617G); format: cell-based
GluN1-I619G/2A = GluN1-I619G/2A (Rattus norvegicus, UniProt P35439+Q00959, I619G); format: cell-based
GluN1-I619G/2A, sequence (Q00959 23-1464, other chains not shown): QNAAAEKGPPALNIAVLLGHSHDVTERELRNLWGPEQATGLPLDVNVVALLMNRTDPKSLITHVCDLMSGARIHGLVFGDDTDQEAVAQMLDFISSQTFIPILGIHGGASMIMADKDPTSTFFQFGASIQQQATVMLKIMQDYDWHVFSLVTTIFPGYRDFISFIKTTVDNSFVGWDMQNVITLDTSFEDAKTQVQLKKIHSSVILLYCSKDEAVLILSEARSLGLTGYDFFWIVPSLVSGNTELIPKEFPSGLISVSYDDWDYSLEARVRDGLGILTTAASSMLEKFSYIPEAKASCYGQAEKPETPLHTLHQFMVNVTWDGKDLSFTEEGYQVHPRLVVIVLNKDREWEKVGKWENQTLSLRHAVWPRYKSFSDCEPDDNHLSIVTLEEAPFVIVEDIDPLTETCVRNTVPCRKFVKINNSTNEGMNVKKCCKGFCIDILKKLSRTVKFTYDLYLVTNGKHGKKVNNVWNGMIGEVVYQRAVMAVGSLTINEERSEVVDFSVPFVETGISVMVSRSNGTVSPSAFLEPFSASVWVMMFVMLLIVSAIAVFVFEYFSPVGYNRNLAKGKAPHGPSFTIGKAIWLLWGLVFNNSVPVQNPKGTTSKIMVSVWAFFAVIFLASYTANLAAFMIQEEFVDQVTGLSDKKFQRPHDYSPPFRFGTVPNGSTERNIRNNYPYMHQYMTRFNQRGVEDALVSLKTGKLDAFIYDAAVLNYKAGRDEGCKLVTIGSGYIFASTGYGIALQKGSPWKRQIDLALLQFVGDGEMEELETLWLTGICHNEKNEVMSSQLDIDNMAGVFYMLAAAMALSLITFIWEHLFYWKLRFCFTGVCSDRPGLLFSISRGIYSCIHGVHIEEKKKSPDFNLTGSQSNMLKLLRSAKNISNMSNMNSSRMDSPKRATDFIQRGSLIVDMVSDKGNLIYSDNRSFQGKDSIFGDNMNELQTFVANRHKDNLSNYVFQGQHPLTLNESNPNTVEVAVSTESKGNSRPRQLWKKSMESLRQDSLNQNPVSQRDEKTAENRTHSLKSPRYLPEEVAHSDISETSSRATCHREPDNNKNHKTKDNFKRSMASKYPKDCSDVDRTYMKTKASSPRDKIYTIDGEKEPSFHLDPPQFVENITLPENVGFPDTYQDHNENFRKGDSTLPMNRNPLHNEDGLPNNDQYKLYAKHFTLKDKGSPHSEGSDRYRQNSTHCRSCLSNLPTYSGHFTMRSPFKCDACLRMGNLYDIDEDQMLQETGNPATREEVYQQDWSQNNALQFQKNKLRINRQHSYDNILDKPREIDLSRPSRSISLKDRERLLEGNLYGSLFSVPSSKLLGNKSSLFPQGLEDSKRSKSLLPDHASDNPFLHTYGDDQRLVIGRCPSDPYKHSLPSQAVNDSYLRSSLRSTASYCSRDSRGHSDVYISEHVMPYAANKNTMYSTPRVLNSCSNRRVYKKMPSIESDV
Outline: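 Xenopus oocytes were injected with cRNA for rat GluN1-1a I619G (site-directed mutant, sequence-verified) at 1 ng and WT GluN2A at 10 ng per oocyte. Two-electrode voltage clamp at -60 mV in buffer of 115 mM NaCl, 2 mM KCl, 5 mM HEPES and 1.8 mM BaCl2, pH 7.6. Percent steady-state block of agonist-evoked current by 100 nM test compound or 0.5 mM Mg2+. Mean + SEM from 4–8 oocytes; ANOVA against WT.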

[3] = target: GluN1 E621 Gly-substituted GluN1/2A (Rattus norvegicus, UniProt P35439+Q00959, E621G); format: cell-based; conditions: 100 nM ArgTX-636, -60 mV
Outline: (§1)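 Rat GluN1-1a and GluN2A cDNAs carrying Gly substitutions made by site-directed mutagenesis and sequence-verified. Xenopus oocytes were each injected with cRNA (1 ng GluN1, 10 ng GluN2A). Two-electrode voltage clamp at -60 mV in buffer of 115 mM NaCl, 2 mM KCl, 5 mM HEPES and 1.8 mM BaCl2, pH 7.6. Percent block of agonist-evoked steady-state current by 100 nM test compound. Mean + SEM from 4–8 oocytes; ANOVA against WT.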

[4] = target: GluN2A N614 Gly-substituted GluN1/2A (Rattus norvegicus, UniProt P35439+Q00959, N614G); format: cell-based; conditions: 100 nM ArgTX-636, -60 mV
Outline: as §1

[5] = target: GluN2A N615 Gly-substituted GluN1/2A (Rattus norvegicus, UniProt P35439+Q00959, N615G); format: cell-based; conditions: 100 nM ArgTX-636, -60 mV
Outline: as §1

[6] = target: GluN2A S616 Gly-substituted GluN1/2A (Rattus norvegicus, UniProt P35439+Q00959, S616G); format: cell-based; conditions: 100 nM ArgTX-636, -60 mV
Outline: as §1

[7] = target: GluN2A V617 Gly-substituted GluN1/2A (Rattus norvegicus, UniProt P35439+Q00959, V617G); format: cell-based; conditions: 100 nM ArgTX-636, -60 mV
Outline: as §1

[8] = tested on: GluN1/2A and GluN1/2B over GluN1/2C and GluN1/2D NMDAR subtypes; conditions: ref [44]; [48]; cited from earlier work
WT GluN1/2A = WT GluN1/2A (Rattus norvegicus, UniProt P35439+Q00959); experiment: Two-electrode voltage-clamp, steady-state block in Xenopus oocytes, WT receptor; format: cell-based
[9] = holding potential -80 mV, Glu 100 μM, Gly 50 μM, HEK293

GluN1-N616G/2A, sequence (Q00959 23-1464, other chains not shown): as above
recombinant GluN1/2A receptors, sequence (Q00959 23-1464, other chains not shown): as above

NC(=O)C[C@H](NC(=O)Cc1ccc(O)cc1O)C(=O)NCCCCCNCCCNCCCNC(=O)[C@@H](N)CCCN=C(N)N [ArgTX-636, argiotoxin-636]
decrease in dissociation rate over -60 to -100 mV ([1]; 500 nM ArgTX-636, -60 to -100 mV range): less than 2 fold
increase in rate of onset of block per 20-mV negative depolarization ([1]; 500 nM ArgTX-636, membrane potential below -60 mV): approximately 5 fold
steady-state block of the current ([1]; 500 nM ArgTX-636 for 6 s, 100 μM Glu, -80 mV): 96 ± 1%
fold higher association rate constant compared to memantine ([1]; ArgTX-636 Kon vs literature memantine Kon): approximately 10 fold
association rate constant (Kon) with the open channel [1, 9]: 4.4 ± 0.3 × 10^6 M^-1 s^-1
dissociation rate constant (Koff) with the open channel [1, 9]: 0.36 ± 0.09 s⁻¹
mechanism of block (trapping) ([1]; recovery after wash in absence of agonist, 500 nM ArgTX-636, -80 mV): trapping blocker
percent steady-state block (GluN1-N616G/2A; 100 nM ArgTX-636, -60 mV, GluN1 N616G): 78%
percent steady-state block ([2]; 100 nM ArgTX-636, -60 mV, GluN1 S617G): less than 15%
percent steady-state block (GluN1-I619G/2A; 100 nM ArgTX-636, -60 mV, GluN1 I619G): less than 15%
percent steady-state block [3]: less than 15%
percent steady-state block [4]: ~100%
percent steady-state block [5]: ~100%
percent steady-state block [6]: ~100%
percent steady-state block [7]: ~100%
selectivity for GluN1/2A and GluN1/2B over GluN1/2C and GluN1/2D [8]: more than 20 fold

C[C@]12N[C@H](Cc3ccccc31)c1ccccc12 [MK-801, dizocilpine]
percent steady-state block (WT GluN1/2A): 75%
percent steady-state block (GluN1-N616G/2A): less than 40%
percent steady-state block [2]: less than 40%

[Mg+2] [Mg^2+]
percent steady-state block (WT GluN1/2A; 0.5 mM Mg^2+, WT): 88%
percent steady-state block (GluN1-N616G/2A; 0.5 mM Mg^2+, GluN1-N616G/2A): 28%
percent steady-state block (GluN1-I619G/2A; 0.5 mM Mg^2+, GluN1-I619G/2A): 53%
